Assay [1] relates to Rattus norvegicus. In words: Effect on lower lip retraction in Wistar rat at 2.5 mg/kg. Type of assay: functional. A digest of the protocol: (§1)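 Male Wistar rats (290–310 g) dosed ip in 1% Tween 80 (2 ml/kg), caged singly; lower lip retraction scored 15, 30 and 45 min after dosing as 0 (incisors not visible), 0.5 (partly) or 1 (completely visible), totals up to 3 per rat. n = 6 per group; one-way ANOVA followed by Dunnett's test.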

The species entered for assay [2] is Mus musculus. The note with it: Swiss Albino, 10 mg/kg.
The species named for assay [3] is Mus musculus. The note with it: Swiss Albino, 20 mg/kg.
Assay [4] relates to Rattus norvegicus. In words: Effect on 8-OH-DPAT-induced lower lip retraction in Wistar rat at 10 mg/kg. Type of assay: functional.
The subject of assay [5] is Rattus norvegicus. In words: Effect on 8-OH-DPAT-induced lower lip retraction in Wistar rat at 5 mg/kg. The format is functional.
The species named for assay [6] is Mus musculus. The note with it: Swiss Albino, 20 mg/kg. The source holds these as a separate data set.
Assay [7] concerns the target D(2) dopamine receptor (Rattus norvegicus, UniProt P61169). In words: Displacement of [3H]spiperone from dopamine D2 receptor in rat striatal membranes. Type of assay: cell membranes, Membrane. A digest of the protocol: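 Competition binding on rat striatal membranes using [3H]-spiperone, butaclamol for nonspecific binding; filtration through GF/B filters and scintillation counting. Run at two compound concentrations, each in triplicate, and affinity expressed as estimated Ki.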
Background: Loss of bound radioactivity is the signal in a displacement assay; it reports binding, not function.

For assay [8], the species on record is Mus musculus. The note with it: Swiss Albino, 10 mg/kg. This is another data set of the same source.
The species entered for assay [9] is Mus musculus. The note with it: Swiss Albino, 10 mg/kg. This is another data set of the same source.
Assay [10] is filed under the species Mus musculus. The note with it: Swiss Albino, 10 mg/kg. This is another data set of the same source.
Assay [11] is filed under the species Mus musculus. The note with it: Swiss Albino, 20 mg/kg. This is another data set of the same source.
Assay [12] is filed under the species Mus musculus. The note with it: Swiss Albino, 20 mg/kg. The source holds these as a separate data set.
Assay [13] deals with Rattus norvegicus. In words: Effect on 8-OH-DPAT-induced lower lip retraction in Wistar rat at 2.5 mg/kg. The format is functional.
For assay [14], the species on record is Mus musculus. The note with it: Swiss Albino, 10 mg/kg. The source holds these as a separate data set.
For assay [15], the target named is 5-hydroxytryptamine receptor 7 (Homo sapiens, UniProt P34969). In words: Displacement of [3H]5-CT from human 5HT7 expressed in HEK293 cells. The format is cell-based. The essentials:
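HEK293 cells stably transfected with human 5-HT7(b) cDNA; membranes (10 µg protein) incubated 1 h at 37 °C in 50 mM Tris-HCl pH 7.4 with 4 mM MgCl2, 0.1 mM pargyline, 0.1% ascorbic acid, 0.5 nM [3H]-5-CT and 7–9 test concentrations in triplicate; 10 µM 5-HT defines nonspecific binding. GF/B filtration, scintillation counting; Ki via Cheng-Prusoff from ≥3 experiments.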

Assay [16] is described as follows: Displacement of [3H]prazosin from adrenergic alpha1 receptor in rat cortical membranes. The format is cell membranes, Membrane. A digest of the protocol:
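Rat cortical membranes with [3H]-prazosin; phentolamine defines nonspecific binding. 7–9 drug concentrations in triplicate, at least three separate experiments; stopped by GF/B filtration with three ice-cold buffer washes, bound radioactivity by liquid scintillation counting; Ki from non-linear regression and Cheng-Prusoff equation.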

The subject of assay [17] is Rattus norvegicus. In words: Effect on lower lip retraction in Wistar rat at 10 mg/kg. Type of assay: functional. A digest of the protocol: as §1
The subject of assay [18] is Rattus norvegicus. In words: Effect on lower lip retraction in Wistar rat at 5 mg/kg. Type of assay: functional. The essentials: as §1
The target of assay [19] is T1, 5-hydroxytryptamine receptor 1A (Rattus norvegicus, UniProt P19327).
T1 sequence (P19327 whole entry): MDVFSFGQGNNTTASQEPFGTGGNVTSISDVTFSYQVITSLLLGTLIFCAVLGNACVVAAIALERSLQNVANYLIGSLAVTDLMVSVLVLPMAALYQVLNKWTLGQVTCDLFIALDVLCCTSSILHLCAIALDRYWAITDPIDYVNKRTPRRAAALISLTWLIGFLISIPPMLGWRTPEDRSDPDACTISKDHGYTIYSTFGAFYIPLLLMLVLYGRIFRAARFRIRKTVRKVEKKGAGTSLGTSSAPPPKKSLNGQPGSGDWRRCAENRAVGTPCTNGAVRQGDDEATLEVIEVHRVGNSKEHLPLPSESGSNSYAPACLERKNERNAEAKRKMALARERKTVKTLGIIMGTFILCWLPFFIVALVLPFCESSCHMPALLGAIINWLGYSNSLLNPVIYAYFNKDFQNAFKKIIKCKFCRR
In words: Displacement of [3H]8-OH-DPAT from 5HT1A in rat hippocampal membranes. The format is cell membranes, Hippocampus, Membrane. A digest of the protocol:
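Rat hippocampal membranes, [3H]-8-OH-DPAT as radioligand, 5-HT defining nonspecific binding. 7–9 drug concentrations run in triplicate, at least three separate experiments. Filtration through GF/B filters with three ice-cold buffer washes, scintillation counting. Ki from non-linear regression of binding isotherms via Cheng-Prusoff equation.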

Assay [20] is filed under the species Mus musculus. The note with it: Swiss Albino, 20 mg/kg. This is another data set of the same source.
Assay [21] deals with Rattus norvegicus. In words: Effect on lower lip retraction in Wistar rat at 20 mg/kg. Type of assay: functional. The essentials:
as §1

Assay [22] deals with Rattus norvegicus. In words: Effect on 8-OH-DPAT-induced lower lip retraction in Wistar rat at 20 mg/kg. Type of assay: functional.
The species named for assay [23] is Mus musculus. The note with it: Swiss Albino, 2.5 mg/kg.
Assay [24] is filed under the species Mus musculus. The note with it: Swiss Albino, 2.5 mg/kg. The source holds these as a separate data set.
For assay [25], the species on record is Mus musculus. The note with it: Swiss Albino, 5 mg/kg.
The species named for assay [26] is Mus musculus. The note with it: Swiss Albino, 5 mg/kg. The source holds these as a separate data set.
The species named for assay [27] is Mus musculus. The note with it: Swiss Albino, 5 mg/kg. This is another data set of the same source.
For assay [28], the species on record is Mus musculus. The note with it: Swiss Albino, 2.5 mg/kg. The source holds these as a separate data set.
The species named for assay [29] is Mus musculus. The note with it: Swiss Albino, 5 mg/kg. This is another data set of the same source.
The species named for assay [30] is Mus musculus. The note with it: Swiss Albino, 5 mg/kg. The source holds these as a separate data set.
The species named for assay [31] is Mus musculus. The note with it: Swiss Albino, 2.5 mg/kg. The source holds these as a separate data set.
For assay [32], the species on record is Mus musculus. The note with it: Swiss Albino, 5 mg/kg. This is another data set of the same source.
Assay [33] has as its system Mus musculus. In words: Anxiolytic activity in Swiss Albino mouse assessed as number of punished crossings for 60 secs at 10 mg/kg administered 30 mins before the test by four-plate test. Type of assay: functional. The essentials:
(§2)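 Male Albino Swiss mice (24–28 g), compound suspended in 1% aqueous Tween 80, given ip (10 ml/kg). Mouse placed in box with four metal floor plates, 15 s exploration, then floor electrified (120 V, 0.5 s) at each plate-to-plate crossing, no new shock for 3 s. Punished crossings counted over 60 s. n = 9-10/group; one-way ANOVA then Dunnett's test.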

Assay [34] has as its system Mus musculus. In words: Effect on locomotor activity in Swiss Albino mouse assessed as number of crossings in 6 mins at 10 mg/kg administered 30 mins before the test. The format is functional. A digest of the protocol:
(§3)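 Male Albino Swiss mice (24–28 g) given compound ip (suspension in 1% aqueous Tween 80, 10 ml/kg). Animals housed singly in plastic cages in a multichannel photobeam activity monitor. Ambulation crossings counted over first 6 min and over 30-min session. n = 9-10/group; one-way ANOVA then Dunnett's test.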

Assay [35] relates to Mus musculus. In words: Antidepressant activity in Swiss Albino mouse assessed as immobility time during final 4 mins of 6 mins session at 10 mg/kg administered 30 mins before the test by forced-swimming test. Type of assay: functional. The essentials:
(§4)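 Male Albino Swiss mice (24–28 g), compound given ip in 1% aqueous Tween 80 (10 ml/kg), 30 min before test. Mouse placed singly in glass cylinder (25 cm high, 10 cm diameter) holding 6 cm water at 23–25 °C for 6 min; immobility (floating, only small head-keeping movements) timed over last 4 min. n = 9-10 per group; one-way ANOVA then Dunnett's test.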

For assay [36], the system named is Mus musculus. In words: Effect on locomotor activity in Swiss Albino mouse assessed as number of crossings in 30 mins at 5 mg/kg administered 30 mins before the test. The format is functional. A digest of the protocol: (§5)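 Male Albino Swiss mice given compound ip (1% Tween 80, 10 ml/kg) 30 min before placement singly in plastic cages in a multichannel photobeam activity monitor; ambulation crossings counted over the first 6 min and over a 30 min session. n = 9-10 per group; ANOVA then Dunnett's test.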

Assay [37] concerns Mus musculus. In words: Effect on locomotor activity in Swiss Albino mouse assessed as number of crossings in 6 mins at 5 mg/kg administered 30 mins before the test. Type of assay: functional. The essentials: as §3
Assay [38] has as its system Mus musculus. In words: Anxiolytic activity in Swiss Albino mouse assessed as number of punished crossings for 60 secs at 2.5 mg/kg administered 30 mins before the test by four-plate test. The format is functional. A digest of the protocol:
as §2

Assay [39] deals with Mus musculus. In words: Anxiolytic activity in Swiss Albino mouse assessed as number of punished crossings for 60 secs at 5 mg/kg administered 30 mins before the test by four-plate test. The format is functional. The essentials:
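Male Albino Swiss mice dosed ip (1% aqueous Tween 80, 10 ml/kg) 30 min beforehand. Opaque box floored with four metal plates; 15 s free exploration, then each plate-to-plate crossing triggers a 0.5 s, 120 V floor shock, with no new shock for 3 s if running continues. Punished crossings counted over 60 s; n = 9-10, ANOVA plus Dunnett's test.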

Assay [40] relates to Mus musculus. In words: Antidepressant activity in Swiss Albino mouse assessed as immobility time during final 4 mins of 6 mins session at 5 mg/kg administered 30 mins before the test by forced-swimming test. The format is functional. The essentials: as §4
Assay [41] has as its system Mus musculus. In words: Effect on locomotor activity in Swiss Albino mouse assessed as number of crossings in 30 mins at 10 mg/kg administered 30 mins before the test. The format is functional. The essentials:
as §5

Molecules are shown by their SMILES.

D(2) dopamine receptor, sequence (P61169 whole entry): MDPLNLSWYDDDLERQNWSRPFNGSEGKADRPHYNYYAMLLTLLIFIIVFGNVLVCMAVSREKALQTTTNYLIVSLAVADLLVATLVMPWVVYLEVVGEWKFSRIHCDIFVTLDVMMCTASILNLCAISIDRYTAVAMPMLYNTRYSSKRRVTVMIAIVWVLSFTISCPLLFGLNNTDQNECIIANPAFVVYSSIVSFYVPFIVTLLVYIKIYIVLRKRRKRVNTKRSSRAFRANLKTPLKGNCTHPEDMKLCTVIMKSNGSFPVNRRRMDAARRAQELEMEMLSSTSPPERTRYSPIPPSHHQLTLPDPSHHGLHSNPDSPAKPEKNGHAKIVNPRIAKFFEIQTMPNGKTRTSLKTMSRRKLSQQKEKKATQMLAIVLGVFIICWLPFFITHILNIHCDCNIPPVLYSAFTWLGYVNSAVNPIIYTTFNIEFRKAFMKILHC
5-hydroxytryptamine receptor 7, sequence (P34969 whole entry): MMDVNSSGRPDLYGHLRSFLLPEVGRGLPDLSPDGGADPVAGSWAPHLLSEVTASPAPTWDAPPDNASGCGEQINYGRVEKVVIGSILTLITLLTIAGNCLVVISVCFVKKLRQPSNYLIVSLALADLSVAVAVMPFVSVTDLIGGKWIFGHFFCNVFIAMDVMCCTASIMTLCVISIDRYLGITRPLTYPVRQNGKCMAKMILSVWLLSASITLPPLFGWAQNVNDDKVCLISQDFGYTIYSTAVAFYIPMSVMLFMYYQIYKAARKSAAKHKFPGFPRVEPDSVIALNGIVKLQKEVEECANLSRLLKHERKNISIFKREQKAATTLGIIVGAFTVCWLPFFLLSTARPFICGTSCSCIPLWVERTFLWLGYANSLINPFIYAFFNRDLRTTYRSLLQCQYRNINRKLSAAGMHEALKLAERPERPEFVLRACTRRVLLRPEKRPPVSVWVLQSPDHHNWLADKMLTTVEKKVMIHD

Usually Ki stands for a measure of affinity in units of concentration, obtained from inhibition or displacement. The low end stands for a stronger hold on the target, the high end for a looser hold on the target. For `O=C1C2=C(CCCC2)C(=O)N1CCCCN1CCN(c2cccc(C(F)(F)F)c2)CC1`, the Activity in assay [1] was found to be 1.9; in [4], 1.1; in [5], 1.5; in [13] it was 2.3; in assay [17], 2.2; in assay [18], 2.2. In addition, the deltaT in assay [2] is 0 °C; in [3], -0.6 °C; in assay [6], -1.3 °C; in assay [8] it was 0.2 °C; in assay [9] it was 0 °C; in [10], 0 °C. Also, the deltaT in assay [11] is -1.1 °C; in [12] it was -1.3 °C; in [14], -0.2 °C; in [20], -1.8 °C. Moreover, the Ki is more than 5000 nM in [7], 134 nM in assay [15], 30 nM in assay [16] and 5.9 nM in assay [19].

With `O=C1C2=C(CCCC2)C(=O)N1C1CCC(N2CCN(c3cccc(C(F)(F)F)c3)CC2)CC1` (centres undefined), the Activity in assay [21] is on record as 2; in assay [22] it was 1.8; in assay [4], 1.9; in assay [5], 2.5; in assay [17], 2; in [18], 1.8. In addition, the deltaT is -0.4 °C in assay [23]; -0.5 °C in [24]; 0.1 °C in assay [25]; -0.7 °C in assay [26]; -0.3 °C in assay [27]; 0.1 °C in assay [28]. Besides, the deltaT in assay [29] was -1.2 °C; in [30] it was 0.2 °C; in assay [31], -0.4 °C; in assay [32], -1.4 °C. Further, the Ki was 2640 nM in assay [7], more than 5000 nM in assay [15], 4 nM in assay [16] and 0.3 nM in [19].

In the case of `CC1(C)CC(=O)N(CCCCN2CCN(c3cccc(C(F)(F)F)c3)CC2)C(=O)C1`, the Activity is 7.6 in assay [33]; 23 in assay [34]; 112.1 s in assay [35]; 730.8 in assay [36]; 121.7 in [37]; 5.3 in assay [38]. The Activity in [39] is reported as 6.9; in [40], 157.7 s; in assay [41] it was 265.1. In addition, the results for the Ki in assay [15] and in assay [16] were 46 nM and 127 nM, respectively.

Turning to `O=C1C2CC=CCC2C(=O)N1CCCCN1CCN(c2cccc(C(F)(F)F)c2)CC1` (cis isomer), the deltaT is -0.6 °C in [2]; -1.2 °C in assay [3]; -1.6 °C in assay [6]; -0.3 °C in assay [8]; -0.9 °C in assay [9]; -0.2 °C in assay [10]. The deltaT in assay [11] was -1.5 °C; in assay [12], -1.3 °C; in assay [14], -0.6 °C; in assay [20] it was -1.5 °C. The Activity in [21] is on record as 1.8; in assay [22] it was 0.5; in assay [4] it was 1.9; in assay [17], 1.4. The Ki in assay [7] worked out at 2720 nM; in assay [15], 31 nM; in [16], 73 nM; in assay [19], 34 nM.

Source of the values: ChEMBL document CHEMBL1139831, “The influence of modifications in imide fragment structure on 5-HT(1A) and 5-HT(7) receptor affinity and in vivo pharmacological properties of some new 1-(m-trifluoromethylphenyl)piperazines” (Bioorg Med Chem, 2007).
